From ChEMBL document CHEMBL1147262, “Cytotoxic constituents of Aspergillus terreus from the rhizosphere of Opuntia versicolor of the Sonoran Desert” (J Nat Prod, 2003)
Calls of active or inactive are those of the source. No cut-off for these calls is given here.

Experiments:
[1] = system: NCI-H460; assay: Cytotoxicity against human NCI-H460 cells after 48 hrs by MTT assay; assay type: functional, cell-based; conditions: NCI-H460, 48 h
How it was run: (§1)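 MCF-7, NCI-H460 and SF-268 cells were exposed to serial dilutions for 48 h in RPMI 1640 with 10% fetal bovine serum. Viability was read by MTT colorimetric assay, and IC50 was taken as the concentration giving 50% inhibition of proliferation/survival.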

[2] = system: MCF7; assay: Cytotoxicity against human MCF7 cells after 48 hrs by MTT assay; assay type: functional, cell-based; conditions: MCF7, 48 h; how it was run: as §1
[3] = system: SF-268; assay: Cytotoxicity against human SF268 cells after 48 hrs by MTT assay; assay type: functional, cell-based; conditions: SF-268, 48 h; how it was run: as §1
[4] = system: NCI-H460; assay: Cell cycle arrest in human NCI-H460 cells assessed as accumulation at G1 phase at 0.1 uM by flow cytometry; assay type: functional
How it was run: (§2)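 NCI-H460 cells taken at 75-85% confluency, seeded at 2.5 × 10^5 cells per 60 mm dish and left to reattach overnight. Treated overnight in complete RPMI 1640 at 10 µg/mL final (test agents) or 0.1 µM final (positive control), with DMSO ≤0.1 vol %. Harvested by trypsin, PBS-rinsed, resuspended in Krishan's buffer, then DNA-content flow cytometry gave G1/S/G2/M percentages.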

[5] = system: NCI-H460; assay: Cell cycle arrest in human NCI-H460 cells assessed as accumulation at S phase at 0.1 uM by flow cytometry; assay type: functional; how it was run: as §2
[6] = system: NCI-H460; assay: Cell cycle arrest in human NCI-H460 cells assessed as accumulation at G2/M phase at 0.1 uM by flow cytometry; assay type: functional; how it was run: as §2
[7] = system: NCI-H460; assay: Cell cycle arrest in human NCI-H460 cells assessed as accumulation at G1 phase at 10 ug/mL by flow cytometry; assay type: functional; how it was run: as §2
[8] = system: NCI-H460; assay: Cell cycle arrest in human NCI-H460 cells assessed as accumulation at S phase at 10 ug/mL by flow cytometry; assay type: functional; how it was run: as §2
[9] = system: NCI-H460; assay: Cell cycle arrest in human NCI-H460 cells assessed as accumulation at G2/M phase at 10 ug/mL by flow cytometry; assay type: functional; how it was run: as §2
[10] = system: NCI-H460; assay: Cell cycle arrest in human NCI-H460 cells assessed as accumulation at S phase at 3 uM by flow cytometry
[11] = system: NCI-H460; assay: Cell cycle arrest in human NCI-H460 cells assessed as accumulation at G1 phase at 3 uM by flow cytometry
[12] = system: NCI-H460; assay: Cell cycle arrest in human NCI-H460 cells assessed as accumulation at G2/M phase at 3 uM by flow cytometry
[13] = system: NCI-H460; assay: Cytotoxicity against human NCI-H460 cells at 10 ug/mL after 48 hrs by MTT assay; assay type: functional, cell-based
[14] = system: MCF7; assay: Cytotoxicity against human MCF7 cells at 10 ug/mL after 48 hrs by MTT assay; assay type: functional, cell-based
[15] = system: SF-268; assay: Cytotoxicity against human SF268 cells at 10 ug/mL after 48 hrs by MTT assay; assay type: functional, cell-based

Compound | IC50 [1] | IC50 [2] | IC50 [3] | further results
COC1=C(c2c[nH]c3ccccc23)C(=O)C(OC)=C(c2c[nH]c3ccccc23)C1=O [ASTERRIQUINONE D] | 19.9 µM | 17.7 µM | 15.8 µM | 
CC(=O)O[C@H]1C(=O)[C@@]2(C)[C@H]([C@H](OC(=O)c3ccccc3)[C@]3(O)C[C@H](OC(=O)[C@H](O)[C@@H](NC(=O)c4ccccc4)c4ccccc4)C(C)=C1C3(C)C)[C@]1(OC(C)=O)CO[C@@H]1C[C@@H]2O [PACLITAXEL] |  | 0.0112 µM |  | Activity [4]: 15.5%; Activity [5]: 14%; Activity [6]: 70.5%
C=C1C(=O)C[C@H]2[C@@H]3CC[C@H](C(=O)OC)[C@]12CC3(C)C | 9.4 µM | 16.7 µM | 10.2 µM | 
COC[C@H]1C(=O)C[C@H]2[C@@H]3CC[C@H](C(=O)O)[C@]12CC3(C)C | 19.4 µM | 20.6 µM | 21.4 µM | Activity [7]: 44.3%; Activity [8]: 21.4%; Activity [9]: 34.3%
C=CC(C)(C)c1[nH]c2ccccc2c1C1=C(OC)C(=O)C(c2c[nH]c3ccccc23)=C(OC)C1=O | 24.2 µM | 4.1 µM | 25.7 µM | 
COC1=C(c2ccccc2)C(=O)C(OC)=C(c2ccccc2)C1=O [BETULINAN A] | 58.4 µM | 8.7 µM | 28 µM | 
C=C1C(=O)C[C@H]2[C@@H]3CC[C@H](C(=O)O)[C@]12CC3(C)C | 10.6 µM | 24.1 µM | 14.7 µM | Activity [7]: 40.7%; Activity [8]: 16%; Activity [9]: 43.7%
COC(=O)Nc1nc2cc(C(=O)c3cccs3)ccc2[nH]1 [NOCODAZOLE] |  |  |  | Activity [10]: 6.9%; Activity [11]: 13%; Activity [12]: 80.1%
CC1(C)C[C@]23[C@@H](C(=O)O)CC[C@H]1[C@@H]2CC(=O)[C@@H]3CO | 14.5 µM | 16.5 µM | 7.8 µM | 
CC1C(=O)C[C@H]2[C@@H]3CC[C@H](C(=O)O)[C@]12CC3(C)C (stereo partly specified) |  |  |  | Activity [13]: inactive; Activity [14]: inactive; Activity [15]: inactive
COC(=O)C1(c2c[nH]c3ccccc23)C(=O)C(OC)=C(c2c[nH]c3ccccc23)C1=O (stereo unspecified) [ASTERREDIONE] | 17.4 µM | 25.2 µM | 20.7 µM | 
CC1(C)C[C@]23[C@@H]4COC(=O)[C@H]2CC[C@H]1[C@@H]3CC4=O [QUADRONE] | 12.4 µM | 14.3 µM | 16.9 µM | Activity [7]: 38.8%; Activity [8]: 6.3%; Activity [9]: 54.8%
